Assay results: ChEMBL document CHEMBL2021818, “Novel desosamine-modified 14- and 15-membered macrolides without antibacterial activity” (2012)
In brackets after ≈: the same amount, converted by molar mass.

Key:
Format in all cases: functional
Staphylococcus aureus = experiment: Antibacterial activity against Staphylococcus aureus ATCC 13709 after 24 hrs at 37 degC by CLSI protocol based microdilution method; details: ATCC 13709, 24 h
Summary of the method: (§1)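 Macrolide-susceptible strains, broth microdilution MIC per CLSI. Media: Mueller–Hinton broth (MHB) for S. aureus and M. catarrhalis, MHB plus 5% horse serum for streptococci, Haemophilus test medium for H. influenzae. Compounds dissolved in DMF (5 mg/mL stock) and serially twofold diluted in medium over 64 to 0.125 µg/mL. MIC read after 24 h incubation at 37 °C.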

Streptococcus pyogenes = experiment: Antibacterial activity against Streptococcus pyogenes ATCC 700294 after 24 hrs at 37 degC by CLSI protocol based microdilution method; details: ATCC 700294, 24 h; summary of the method: as §1
Moraxella catarrhalis = experiment: Antibacterial activity against Moraxella catarrhalis ATCC 23246 after 24 hrs at 37 degC by CLSI protocol based microdilution method; details: ATCC 23246, 24 h; summary of the method: as §1
Streptococcus pneumoniae = experiment: Antibacterial activity against Streptococcus pneumoniae ATCC […] after 24 hrs at 37 degC by CLSI protocol based microdilution method; summary of the method: as §1
Haemophilus influenzae = experiment: Antibacterial activity against Haemophilus influenzae ATCC 49247 after 24 hrs at 37 degC by CLSI protocol based microdilution method; details: ATCC 49247, 24 h; summary of the method: as §1

Compound | MIC (Staphylococcus aureus) [µg/mL] | MIC (Streptococcus pyogenes) [µg/mL] | MIC (Moraxella catarrhalis) [µg/mL] | MIC (Streptococcus pneumoniae) [µg/mL] | MIC (Haemophilus influenzae) [µg/mL]
CC[C@H]1OC(=O)[C@H](C)[C@@H](O[C@H]2C[C@@](C)(OC)[C@@H](O)[C@H](C)O2)[C@H](C)[C@@H](O[C@@H]2O[C@H](C)C[C@H](NC)[C@H]2O)[C@](C)(OC)C[C@@H](C)C(=O)N[C@H](C)[C@@H](O)[C@]1(C)O | > 64 | 64 (≈ 85.5 µM) | 16 (≈ 21.4 µM) | 32 (≈ 42.7 µM) | > 64
CC[C@H]1OC(=O)[C@H](C)[C@@H](O[C@H]2C[C@@](C)(OC)[C@@H](O)[C@H](C)O2)[C@H](C)[C@@H](O[C@@H]2O[C@H](C)C[C@H](NC)[C@H]2O)[C@](C)(OC)C[C@@H](C)C(=O)[C@H](C)[C@@H](O)[C@]1(C)O | 4 (≈ 5.45 µM) | < 0.25 | 2 (≈ 2.73 µM) | < 0.25 | > 64
CC[C@H]1OC(=O)[C@H](C)[C@@H](O[C@H]2C[C@@](C)(OC)[C@@H](O)[C@H](C)O2)[C@H](C)[C@@H](O[C@@H]2O[C@H](C)C[C@H](NC)[C@H]2O)[C@](C)(O)C[C@@H](C)CN(C)[C@H](C)[C@@H](O)[C@]1(C)O | 16 (≈ 21.8 µM) | 2 (≈ 2.72 µM) | 2 (≈ 2.72 µM) | 2 (≈ 2.72 µM) | > 64
CC[C@H]1OC(=O)[C@H](C)[C@@H](O[C@H]2C[C@@](C)(OC)[C@@H](O)[C@H](C)O2)[C@H](C)[C@@H](O[C@@H]2O[C@H](C)C[C@H](N)[C@H]2O)[C@](C)(OC)C[C@@H](C)C(=O)N[C@H](C)[C@@H](O)[C@]1(C)O | > 64 | > 64 | > 64 | > 64 | > 64
CC[C@H]1OC(=O)[C@H](C)[C@@H](O[C@H]2C[C@@](C)(OC)[C@@H](O)[C@H](C)O2)[C@H](C)[C@@H](O[C@@H]2O[C@H](C)C[C@H](N)[C@H]2O)[C@](C)(OC)C[C@@H](C)C(=O)[C@H](C)[C@@H](O)[C@]1(C)O | > 64 | 2 (≈ 2.78 µM) | 16 (≈ 22.2 µM) | 2 (≈ 2.78 µM) | > 64
CC[C@H]1OC(=O)[C@H](C)[C@@H](O[C@H]2C[C@@](C)(OC)[C@@H](O)[C@H](C)O2)[C@H](C)[C@@H](O[C@@H]2O[C@H](C)C[C@H](N)[C@H]2O)[C@](C)(O)C[C@@H](C)CN(C)[C@H](C)[C@@H](O)[C@]1(C)O | > 64 | 32 (≈ 44.4 µM) | 8 (≈ 11.1 µM) | 4 (≈ 5.55 µM) | 64 (≈ 88.8 µM)
CC[C@H]1OC(=O)[C@H](C)[C@@H](O[C@H]2C[C@@](C)(OC)[C@@H](O)[C@H](C)O2)[C@H](C)[C@@H](O[C@@H]2O[C@H](C)C[C@@H]3NC(=O)O[C@@H]23)[C@](C)(OC)C[C@@H](C)C(=O)N[C@H](C)[C@@H](O)[C@]1(C)O | > 64 | > 64 | > 64 | > 64 | > 64
CC[C@H]1OC(=O)[C@H](C)[C@@H](O[C@H]2C[C@@](C)(OC)[C@@H](O)[C@H](C)O2)[C@H](C)[C@@H](O[C@@H]2O[C@H](C)C[C@@H]3NC(=O)O[C@@H]23)[C@](C)(OC)C[C@@H](C)C(=O)[C@H](C)[C@@H](O)[C@]1(C)O | > 64 | > 64 | > 64 | > 64 | > 64
CC[C@H]1OC(=O)[C@H](C)[C@@H](O[C@H]2C[C@@](C)(OC)[C@@H](O)[C@H](C)O2)[C@H](C)[C@@H](O[C@@H]2O[C@H](C)C[C@@H]3NC(=O)O[C@@H]23)[C@](C)(O)C[C@@H](C)CN(C)[C@H](C)[C@@H](O)[C@]1(C)O | > 64 | > 64 | > 64 | > 64 | > 64
CC[C@H]1OC(=O)[C@H](C)[C@@H](O[C@H]2C[C@@](C)(OC)[C@@H](O)[C@H](C)O2)[C@H](C)[C@@H](O[C@@H]2O[C@H](C)C[C@H]3[C@H]2OC(=O)N3C)[C@](C)(OC)C[C@@H](C)C(=O)N[C@H](C)[C@@H](O)[C@]1(C)O | > 64 | > 64 | > 64 | > 64 | > 64
CC[C@H]1OC(=O)[C@H](C)[C@@H](O[C@H]2C[C@@](C)(OC)[C@@H](O)[C@H](C)O2)[C@H](C)[C@@H](O[C@@H]2O[C@H](C)C[C@H]3[C@H]2OC(=O)N3C)[C@](C)(OC)C[C@@H](C)C(=O)[C@H](C)[C@@H](O)[C@]1(C)O | > 64 | > 64 | > 64 | > 64 | > 64
CC[C@H]1OC(=O)[C@H](C)[C@@H](O[C@H]2C[C@@](C)(OC)[C@@H](O)[C@H](C)O2)[C@H](C)[C@@H](O[C@@H]2O[C@H](C)C[C@H]3[C@H]2OC(=O)N3C)[C@](C)(O)C[C@@H](C)CN(C)[C@H](C)[C@@H](O)[C@]1(C)O | > 64 | > 64 | > 64 | > 64 | > 64
CC[C@H]1OC(=O)[C@H](C)[C@@H](O[C@H]2C[C@@](C)(OC)[C@@H](O)[C@H](C)O2)[C@H](C)[C@@H](O[C@@H]2O[C@H](C)C[C@H]3[C@H]2OC(=O)N3CC)[C@](C)(OC)C[C@@H](C)C(=O)N[C@H](C)[C@@H](O)[C@]1(C)O | > 64 | > 64 | > 64 | > 64 | > 64
CCCN1C(=O)O[C@H]2[C@H](O[C@@H]3[C@@H](C)[C@H](O[C@H]4C[C@@](C)(OC)[C@@H](O)[C@H](C)O4)[C@@H](C)C(=O)O[C@H](CC)[C@@](C)(O)[C@H](O)[C@@H](C)NC(=O)[C@H](C)C[C@@]3(C)OC)O[C@H](C)C[C@@H]21 | > 64 | > 64 | > 64 | > 64 | > 64
CC[C@H]1OC(=O)[C@H](C)[C@@H](O[C@H]2C[C@@](C)(OC)[C@@H](O)[C@H](C)O2)[C@H](C)[C@@H](O[C@@H]2O[C@H](C)C[C@H]3[C@H]2OC(=O)N3CC)[C@](C)(OC)C[C@@H](C)C(=O)[C@H](C)[C@@H](O)[C@]1(C)O | > 64 | > 64 | > 64 | > 64 | > 64
CCCN1C(=O)O[C@H]2[C@H](O[C@@H]3[C@@H](C)[C@H](O[C@H]4C[C@@](C)(OC)[C@@H](O)[C@H](C)O4)[C@@H](C)C(=O)O[C@H](CC)[C@@](C)(O)[C@H](O)[C@@H](C)C(=O)[C@H](C)C[C@@]3(C)OC)O[C@H](C)C[C@@H]21 | > 64 | > 64 | > 64 | > 64 | > 64
CC[C@H]1OC(=O)[C@H](C)[C@@H](O[C@H]2C[C@@](C)(OC)[C@@H](O)[C@H](C)O2)[C@H](C)[C@@H](O[C@@H]2O[C@H](C)C[C@H]3[C@H]2OC(=O)N3Cc2ccccc2)[C@](C)(OC)C[C@@H](C)C(=O)[C@H](C)[C@@H](O)[C@]1(C)O | > 64 | > 64 | > 64 | > 64 | > 64
CC[C@H]1OC(=O)[C@H](C)[C@@H](O[C@H]2C[C@@](C)(OC)[C@@H](O)[C@H](C)O2)[C@H](C)[C@@H](O[C@@H]2O[C@H](C)C[C@H]3[C@H]2OC(=O)N3CC)[C@](C)(O)C[C@@H](C)CN(C)[C@H](C)[C@@H](O)[C@]1(C)O | > 64 | > 64 | > 64 | > 64 | > 64
CCCN1C(=O)O[C@H]2[C@H](O[C@@H]3[C@@H](C)[C@H](O[C@H]4C[C@@](C)(OC)[C@@H](O)[C@H](C)O4)[C@@H](C)C(=O)O[C@H](CC)[C@@](C)(O)[C@H](O)[C@@H](C)N(C)C[C@H](C)C[C@@]3(C)O)O[C@H](C)C[C@@H]21 | > 64 | > 64 | > 64 | > 64 | > 64
CCCCCCN1C(=O)O[C@H]2[C@H](O[C@@H]3[C@@H](C)[C@H](O[C@H]4C[C@@](C)(OC)[C@@H](O)[C@H](C)O4)[C@@H](C)C(=O)O[C@H](CC)[C@@](C)(O)[C@H](O)[C@@H](C)N(C)C[C@H](C)C[C@@]3(C)O)O[C@H](C)C[C@@H]21 | > 64 | > 64 | > 64 | > 64 | > 64
C=CCN1C(=O)O[C@H]2[C@H](O[C@@H]3[C@@H](C)[C@H](O[C@H]4C[C@@](C)(OC)[C@@H](O)[C@H](C)O4)[C@@H](C)C(=O)O[C@H](CC)[C@@](C)(O)[C@H](O)[C@@H](C)N(C)C[C@H](C)C[C@@]3(C)O)O[C@H](C)C[C@@H]21 | > 64 | > 64 | > 64 | > 64 | > 64
CC[C@H]1OC(=O)[C@H](C)[C@@H](O[C@H]2C[C@@](C)(OC)[C@@H](O)[C@H](C)O2)[C@H](C)[C@@H](O[C@@H]2O[C@H](C)C[C@H](N(C)C)[C@H]2O)[C@](C)(OC)C[C@@H](C)C(=O)N[C@H](C)[C@@H](O)[C@]1(C)O | 32 (≈ 41.9 µM) | 4 (≈ 5.24 µM) | 0.5 (≈ 0.655 µM) | 1 (≈ 1.31 µM) | 16 (≈ 21 µM)
CC[C@H]1OC(=O)[C@H](C)[C@@H](O[C@H]2C[C@@](C)(OC)[C@@H](O)[C@H](C)O2)[C@H](C)[C@@H](O[C@@H]2O[C@H](C)C[C@H](N(C)C)[C@H]2O)[C@](C)(O)C[C@@H](C)CN(C)[C@H](C)[C@@H](O)[C@]1(C)O [AZITHROMYCIN] | 1 (≈ 1.34 µM) | < 0.125 | < 0.125 | < 0.125 | 2 (≈ 2.67 µM)
